Measured values collected from several papers.
Lines come from different studies, so protocols differ.
Target: Dual specificity tyrosine-phosphorylation-regulated kinase 2 (DYRK2, Homo sapiens, UniProt Q92630)
One construct used (Q92630 1-601): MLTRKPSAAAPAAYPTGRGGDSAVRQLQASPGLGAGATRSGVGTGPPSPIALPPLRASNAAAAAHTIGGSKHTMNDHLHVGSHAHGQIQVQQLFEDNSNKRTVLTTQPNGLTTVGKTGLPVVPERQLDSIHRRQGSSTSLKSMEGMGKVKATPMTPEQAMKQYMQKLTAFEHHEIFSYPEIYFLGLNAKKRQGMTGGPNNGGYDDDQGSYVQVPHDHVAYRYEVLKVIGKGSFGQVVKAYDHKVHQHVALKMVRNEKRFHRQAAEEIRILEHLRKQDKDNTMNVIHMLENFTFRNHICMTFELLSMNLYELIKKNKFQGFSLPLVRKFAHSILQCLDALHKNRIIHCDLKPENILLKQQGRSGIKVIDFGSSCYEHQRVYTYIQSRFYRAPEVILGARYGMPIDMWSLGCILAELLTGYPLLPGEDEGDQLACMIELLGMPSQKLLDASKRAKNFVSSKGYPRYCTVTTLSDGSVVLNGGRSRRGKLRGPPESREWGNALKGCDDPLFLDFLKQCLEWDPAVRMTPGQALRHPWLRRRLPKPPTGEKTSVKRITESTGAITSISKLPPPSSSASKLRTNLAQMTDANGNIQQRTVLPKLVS

SMILES | effect on | action | method | concentration | endpoint | result
N#CCCc1ccc2c(c1)-c1[nH]c3ccc([N+](=O)[O-])cc3c1CC(=O)N2 | cell-free assay |  |  | 0.5 µM | remaining signal | 46.8%
CCCS(=O)(=O)Nc1ccc(F)c(C(=O)c2c[nH]c3ncc(-c4ccc(Cl)cc4)cc23)c1F | enzyme activity | inhibitor |  | 1 µM | inhibition | < 10%
FC(F)(F)Oc1cccc(-c2cnc3ccc(-c4ccncc4)nn23)c1 | enzyme activity | inhibitor | radiometric | 5 µM | activity vs control | 46%
Cc1cc(NC(=O)c2cccc(S(F)(F)(F)(F)F)c2)cc(-n2ccn3nc(-c4cccnc4)cc23)c1 | cell-free assay |  | competition with immobilised ligand | 1 µM | remaining binding | 100%
CS(=O)(=O)CCNCc1ccc(-c2ccc3ncnc(Nc4ccc(OCc5cccc(F)c5)c(Cl)c4)c3c2)o1 | cell-free assay |  |  | 0.5 µM | remaining signal | 102%
COc1cccc(CCNc2nc3cc(C(=O)O)ccc3c3cncnc23)c1 | enzyme activity | inhibitor | radiometric | 1 µM | remaining activity | 59%
CN(C)CC#Cc1ccc(OCCCc2sc(N3CCc4cccc(C(=O)Nc5nc6ccccc6s5)c4C3)nc2C(=O)O)c(F)c1 | cell-free assay |  | competition with immobilised ligand | 1 µM | remaining binding | 100%
Cc1ccc(NC(=O)c2ccc(CN3CCN(C)CC3)cc2)cc1Nc1nc(-c2cccnc2)cs1 | cell-free assay |  |  | 0.5 µM | remaining signal | 109%
CNCc1ccccc1-c1csc([C@H](C)Nc2nc(C)nc3cc(OC)c(OC)cc23)c1 | cell-free assay |  | competition with immobilised ligand | 1 µM | remaining binding | 96%
O=C(O)c1ccc2c(c1)nc(Nc1ccc(F)c(Cl)c1)c1ncncc12 | enzyme activity | inhibitor | radiometric | 1 µM | remaining activity | 41%
CCN(CC)CCNC(=O)c1c(C)[nH]c(/C=C2\C(=O)Nc3ccc(F)cc32)c1C | enzyme activity | inhibitor |  | 0.3 µM | inhibition | -5%
Nc1ncnc2occ(-c3ccc(NC(=O)Nc4cc(C(F)(F)F)ccc4F)cc3)c12 | cell-free assay | inhibitor |  | 20 µM | remaining signal | 19%
NS(=O)(=O)c1cc(NC(=O)C2(c3ccccc3Cl)CC2)ccc1Oc1cccc(Cl)c1 | cell-free assay |  | competition with immobilised ligand | 1 µM | remaining binding | 81%
Cn1cncc1C1=CN(c2ncnc3[nH]cnc23)CCS1 | enzyme activity | inhibitor | radiometric | 50 nM | inhibition | 20.6%
O=C(O)c1ccc2c(c1)nc(Nc1ccc3ccccc3c1)c1ncncc12 | enzyme activity | inhibitor | radiometric | 1 µM | remaining activity | 1%
CSc1cccnc1N1CCN(Cc2nc3ccccc3[nH]2)CC1 | cell-free assay |  | competition with immobilised ligand | 1 µM | remaining binding | 81%
Cc1ccc(Nc2nccc(N(C)c3ccc4c(C)n(C)nc4c3)n2)cc1S(N)(=O)=O | enzyme activity | inhibitor |  | 10 µM | inhibition | -3%
O=C(O)c1ccc2c(c1)nc(Nc1ccccc1Cl)c1ncncc12 | enzyme activity | inhibitor | radiometric | 1 µM | remaining activity | 60%
Cc1c(C(=O)O)cc(-c2ccc(C3CCNCC3)cc2)c2ccc(-c3ccc(C(F)(F)F)cc3)cc12 | binding |  | competition with immobilised ligand | 1 µM | remaining binding | 100%
COc1cccc(Nc2nc3cc(C(=O)O)ccc3c3cnccc23)c1 | enzyme activity | inhibitor | radiometric | 1 µM | remaining activity | 14%
O=C(NCCCC1CCCCC1)c1ccc(CNC(=O)c2cnn(-c3ccccc3)c2C(F)(F)F)cc1 | cell-free assay |  | competition with immobilised ligand | 0.1 µM | remaining binding | 100%
O=C(O)c1ccc2c(c1)nc(Nc1ccc(Cl)cc1)c1ncncc12 | enzyme activity | inhibitor | radiometric | 1 µM | remaining activity | 33%
O=C(O)c1cc(-c2ccc(C3CCNCC3)cc2)c2ccc(-c3ccc(C(F)(F)F)cc3)cc2c1 | cell-free assay |  | competition with immobilised ligand | 1 µM | remaining binding | 100%
O=C(O)c1ccc2c(c1)nc(Nc1ccc(F)c(Cl)c1)c1ccncc12 | enzyme activity | inhibitor | radiometric | 1 µM | remaining activity | 5%
Cn1cnc(Br)c1C1=CN(c2ncnc3[nH]cnc23)CCS1 | enzyme activity | inhibitor | radiometric | 2 µM | inhibition | 98.3%
O=C1Nc2ccc(Cl)cc2C1=Cc1cc(Cl)c(O)c(Cl)c1 | cell-free assay |  |  | 0.5 µM | remaining signal | 94%
O=C(O)c1ccc2c(c1)nc(NCCc1ccccc1)c1ncncc12 | enzyme activity | inhibitor | radiometric | 1 µM | remaining activity | 45%
CC/C(=N\NC(=O)NCc1cccc(O)c1)c1ccc(O)c(C)c1O | enzyme activity | inhibitor |  | 0.1 µM | inhibition | -0.2%
